We go through 2 molecules from paper PMC8463510 (Acta Pharmaceutica Sinica. B, 2021).

For data set [1] the following is noted: azilsartan loaded in CD-MOF, SD rats; cited from earlier work.
For data set [2] the following is noted: azilsartan loaded in CD-MOF; cited from earlier work.
The nature of data set [3]: Apparent solubility in vitro. The settings on record: thermodynamic from solid; for solubility at 2 h: 25 °C. In kind it is physicochemical.
A short description of data set [4]: Oral pharmacokinetics / bioavailability in rats. In kind it is in vivo. The settings on record: male, Sprague-Dawley, rat, plasma, 4 mg/kg. Summed up:
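Male SD rats (250 ± 50 g), fasted 12 h with water, randomised to groups, n = 6. Test compound or its cyclodextrin/CD-MOF formulations were suspended in 0.5% CMC-Na and given orally at 4 mg/kg (as parent). Orbital blood was taken into heparin at 0–24 h, and plasma stored at −80 °C. Progesterone internal standard, acidified-acetonitrile precipitation, HPLC–MS/MS MRM positive ion (m/z 319.2 → 273.2). PK by […] analysis; mean ± SD.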

Molecules are shown by their SMILES. Values after ≈ are worked out from the molar mass of the structure shown. Bounds are passed on as bounds.

Take `CCOc1nc2cccc(C(=O)O)c2n1Cc1ccc(-c2ccccc2-c2noc(=O)[nH]2)cc1` [azilsartan]: the “bioavailability, times that of API” value in data set [1] was 9.7 times. Besides, in data set [2], the “apparent solubility, times of the API” value was 340 times.
Broadly, the solubility is how much of the substance goes into solution per volume. One may read the AUC(0-t) as the area under the concentration-time curve up to a stated or last time point. A high value points to high exposure. As a reminder, the Cmax is the peak of the concentration-time curve. A word on the Tmax: it is the time from dosing to the highest level. `C[C@@]12CC[C@@H]3[C@@](CC[C@H]4[C@@]3(C)CCC[C@@]4(C)C(=O)O)(CC1=O)C2` [STV, Isosteviol]: the solubility at 2 h is under 0.02 µg/mL in data set [3] (pH 1, simulated gastric fluid); under 0.02 µg/mL in data set [3] (pH 4.5, aqueous buffer); 20.1 µg/mL (≈ 63 µM) in data set [3] (pH 6.8, aqueous buffer); 0.13 µg/mL (≈ 0.407 µM) in data set [3] (distilled water, water). The solubility in data set [3] (KOH solution, pH 11, aqueous buffer) came to 240 µg/mL (≈ 753 µM). In addition, the AUC(0-t) in data set [4] is 590 ng·h/mL. The molecule further had a peak concentration (Cmax) in data set [4] of 61 ± 39 ng/mL. In data set [4], the time of peak concentration (Tmax) is 3.01 h.
